The target in assay [1] is DNA topoisomerase 2-alpha (Homo sapiens) (UniProt P11388).
The target in assay [2] is DNA gyrase (Staphylococcus aureus) (UniProt P0A0K8+P20831).
Assay [3] has as its target Topoisomerase IV (Staphylococcus aureus) (UniProt P0C1U9+P0C1S7).
For assay [4], the system named is Staphylococcus aureus.
For assay [5], the system named is Staphylococcus aureus. Nature of the assay: Antimicrobial activity against Staphylococcus aureus isogenic forms expressing rpoB H481Y and parC S80F mutant. It counts as functional. The method, boiled down: (§1)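 MIC (μg/mL) on otherwise isogenic derivatives of S. aureus ATCC 29213 that carry the rifamycin-resistance allele rpoB H481Y and/or the quinolone-resistance alleles parC S80F and gyrA S84L. The wild-type parent is the reference strain. MICs were determined both by agar dilution and by broth dilution, tested side by side on the same panel.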

The subject of assay [6] is Staphylococcus aureus. Description: Bactericidal activity against methicillin-resistant Staphylococcus aureus 67-0. Type of assay: functional.
Assay [7] concerns Staphylococcus aureus. Nature of the assay: Antimicrobial activity against Staphylococcus aureus isogenic forms expressing parC S80F mutant. It counts as functional. In short, it runs like this: as §1
A further assay deals with Streptococcus agalactiae. Description: Antimicrobial activity against Streptococcus agalactiae clinical isolates by broth dilution method. Type of assay: functional. (Dilution methods test growth across graded concentrations, often in twofold steps.)
Assay [8] relates to Staphylococcus aureus. Nature of the assay: Antimicrobial activity against methicillin-resistant Staphylococcus aureus 67-0. It counts as functional.
Another assay deals with Streptococcus pyogenes. Description: Antimicrobial activity against Streptococcus pyogenes clinical isolates by broth dilution method. It counts as functional.
The subject of assay [9] is Staphylococcus aureus. Nature of the assay: Antimicrobial activity against methicillin-resistant Staphylococcus aureus clinical isolates by broth dilution method. It counts as functional.
For assay [10], the system named is Staphylococcus aureus. Nature of the assay: Antimicrobial activity against wild type Staphylococcus aureus. Type of assay: functional.
The subject of assay [11] is Staphylococcus epidermidis. Nature of the assay: Antimicrobial activity against methicillin-resistant Staphylococcus epidermidis clinical isolates by broth dilution method. Type of assay: functional.
A short description of assay [12]: Inhibition of wild type Staphylococcus aureus RNA polymerase assessed as reduction in RNA product formation.
In assay [13] the test system is Staphylococcus aureus. Nature of the assay: Antimicrobial activity against Staphylococcus aureus isogenic forms expressing rpoB H481Y/gyrA S84L/parC S80F mutant. Type of assay: functional. In short, it runs like this: as §1
Assay [14] deals with Staphylococcus aureus. Nature of the assay: Antimicrobial activity against Staphylococcus aureus isogenic forms expressing rpoB H481Y and gyrA S84L mutant. It counts as functional.
Assay [15] in a line: Inhibition of RIF-resistant Staphylococcus aureus RNA polymerase RpoB H481Y mutant assessed as reduction in RNA product formation.
Assay [16] has as its system Staphylococcus aureus. Nature of the assay: Antimicrobial activity against methicillin-sensitive Staphylococcus aureus clinical isolates by broth dilution method. It counts as functional.
The test system of assay [17] is Staphylococcus epidermidis. Description: Antimicrobial activity against methicillin-sensitive Staphylococcus epidermidis clinical isolates by broth dilution method. Type of assay: functional.
The next assay has as its system Streptococcus pneumoniae. Description: Antimicrobial activity against Streptococcus pneumoniae clinical isolates by broth dilution method. It counts as functional.
In assay [18] the test system is Staphylococcus aureus. Description: Antimicrobial activity against Staphylococcus aureus isogenic forms expressing gyrA S84L mutant. Type of assay: functional.
Assay [19] concerns Staphylococcus aureus. Description: Antimicrobial activity against Staphylococcus aureus isogenic forms expressing rpoB H481Y mutant. It counts as functional.
Assay [20] concerns Staphylococcus aureus. Nature of the assay: Antimicrobial activity against Staphylococcus aureus isogenic forms expressing gyrA S84L and parC S80F mutant. It counts as functional. In short, it runs like this: as §1

In brackets after ≈: the same amount, converted by molar mass.

Regarding `O=C(O)c1cn(C2CC2)c2cc(N3CCNCC3)c(F)cc2c1=O` [CIPROFLOXACIN], the CC50 was greater than 150 µM in assay [1], 5 µM in [2], 0.4 µM in [3] and 31 µM with Staphylococcus aureus [4]. For the same molecule, the minimum inhibitory concentration (MIC) against Staphylococcus aureus [5] and in the assay with Staphylococcus aureus [7] was 2 µg/mL (≈ 6.04 µM) throughout. The MBC (commonly the smallest concentration meeting the test's criterion for killing) against Staphylococcus aureus [6] was 16 µg/mL (≈ 48.3 µM).

For `CO[C@H]1/C=C/O[C@@]2(C)Oc3c(C)c(O)c4c(O)c(c(/C=N/N5CCN(C)CC5)c(O)c4c3C2=O)NC(=O)/C(C)=C\C=C\[C@H](C)[C@H](O)[C@@H](C)[C@@H](O)[C@@H](C)[C@H](OC(C)=O)[C@@H]1C` [RIFAMPIN], the MIC – broadly, the lowest concentration found to suppress growth – in the assay with Streptococcus agalactiae is 0.03 to 2 µg/mL (≈ 0.0365 to 2.43 µM); in the assay with Staphylococcus aureus [8], 0.008 µg/mL (≈ 0.00972 µM); in the assay with Staphylococcus aureus [9], 0.008 to 4 µg/mL (≈ 0.00972 to 4.86 µM); in the assay on Staphylococcus aureus [10], 0.008 µg/mL (≈ 0.00972 µM); in [11], “>=0.004 - 4 ug ml-1”; in the assay on Staphylococcus aureus [13], greater than 250 µg/mL. Further, the MIC in the assay on Staphylococcus aureus [14] was greater than 250 µg/mL; in the assay on Streptococcus pneumoniae it was 0.12 to 1 µg/mL (≈ 0.146 to 1.22 µM); in the assay on Staphylococcus aureus [5], greater than 250 µg/mL; against Staphylococcus aureus [18], 0.008 µg/mL (≈ 0.00972 µM); against Staphylococcus aureus [19], greater than 250 µg/mL; in the assay with Staphylococcus aureus [20] it was 0.008 µg/mL (≈ 0.00972 µM). For the same molecule, in the assay with Staphylococcus aureus [7], the MIC came to 0.008 µg/mL (≈ 0.00972 µM). In addition, the MIC50 (in general, the lowest concentration that inhibits either 50% of growth or 50% of the strains tested, depending on the study) worked out at 0.12 µg/mL (≈ 0.146 µM) with Streptococcus agalactiae; 0.06 µg/mL (≈ 0.0729 µM) in the assay on Streptococcus pyogenes; 0.015 µg/mL (≈ 0.0182 µM) in the assay on Staphylococcus aureus [9]; 0.015 µg/mL (≈ 0.0182 µM) in assay [11] (Staphylococcus epidermidis); 0.015 µg/mL (≈ 0.0182 µM) against Staphylococcus aureus [16]; 0.015 µg/mL (≈ 0.0182 µM) in assay [17]. Further, the MIC50 in the assay on Streptococcus pneumoniae worked out at 0.25 µg/mL (≈ 0.304 µM). The MIC90 (as a rule, an inhibitory concentration at the 90% level, which refers to growth in some studies and to a panel of isolates in others) against Streptococcus agalactiae is 0.12 µg/mL (≈ 0.146 µM); against Streptococcus pyogenes, 0.12 µg/mL (≈ 0.146 µM); against Staphylococcus aureus [9] it was 0.015 µg/mL (≈ 0.0182 µM); in assay [11] (Staphylococcus epidermidis) it was greater than 4 µg/mL; with Staphylococcus aureus [16], 0.015 µg/mL (≈ 0.0182 µM); in [17] it was 0.015 µg/mL (≈ 0.0182 µM). In the assay with Streptococcus pneumoniae, this molecule came in with an MIC90 of 0.25 µg/mL (≈ 0.304 µM). The figures for the IC50 in assay [12] and in assay [15] were 0.015 µM and greater than 25 µM, respectively. The molecule further returned an MBC against Staphylococcus aureus [6] of 2 µg/mL (≈ 2.43 µM).

For the origin of these results see ChEMBL document CHEMBL4425125, “Development of a Dual-Acting Antibacterial Agent (TNP-2092) for the Treatment of Persistent Bacterial Infections” (J Med Chem, 2016).
